Each block holds one compound with its values, some of them ahead of it. Calls of active or inactive are those of the source. No cut-off for these calls is given here.
Tests used:
RAW264.7 [1] = test: Cytotoxicity against […] RAW264.7 cells assessed as reduction in cell viability at 10 uM incubated for 48 hrs by resazurin staining based assay; details: raw264.7, 48 h
Procedure, shortened: (§1)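 RAW 264.7 macrophages treated 48 h with compound in RPMI (final DMSO 0.1%); survival measured by resazurin viability assay. Screening at 10 µM, IC50 range 1–80 µM. Controls amphotericin B 3.125 µg/mL and 0.1% DMSO; three independent experiments in internal quadruplicate.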

Leishmania braziliensis [2] = test: Antileishmanial activity against Leishmania braziliensis MHOM/BR/75/M2904 promastigotes assessed as reduction in cell viability at 10 uM incubated for 48 hrs by resazurin staining based assay; format: functional, organism-based
Procedure, shortened: (§2)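 Log-phase promastigotes exposed 48 h to compound in RPMI (final DMSO 0.1%); survival read by resazurin relative to DMSO. Screening at 10 µM; IC50 runs at 1–80 µM. Amphotericin B 3.125 µg/mL and 0.1% DMSO as controls; quadruplicate wells, two or three independent experiments; significance by one-way ANOVA with Dunnett post-test.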

Leishmania braziliensis [3] = test: Antileishmanial activity against Leishmania braziliensis MHOM/BR/75/M2904 amastigotes infected in […] cells assessed as cell viability at 10 uM incubated for 48 hrs by resazurin staining based assay (reference value: 10.71 %); format: functional
[4] = Solubility of compound in 0.1% DMSO by light microscopy; format: physicochemical
Procedure, shortened: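 Compounds taken up in aqueous 5% DMSO, diluted in RPMI to 10 µM (final DMSO 0.1%), and inspected by light microscopy for crystal formation.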

Leishmania braziliensis [5] = test: Antileishmanial activity against Leishmania braziliensis MHOM/BR/75/M2904 amastigotes infected in […] cells assessed as cell viability at 40 uM incubated for 48 hrs by resazurin staining based assay (reference value: 10.71 %); format: functional
Leishmania braziliensis [6] = test: Antileishmanial activity against Leishmania braziliensis MHOM/BR/75/M2904 amastigotes infected in […] cells assessed as cell viability at 30 uM incubated for 48 hrs by resazurin staining based assay (reference value: 10.71 %); format: functional
Leishmania braziliensis [7] = test: Antileishmanial activity against Leishmania braziliensis MHOM/BR/75/M2904 amastigotes infected in […] cells assessed as cell viability at 20 uM incubated for 48 hrs by resazurin staining based assay (reference value: 10.71 %); format: functional
Leishmania braziliensis [8] = test: Antileishmanial activity against Leishmania braziliensis MHOM/BR/75/M2904 amastigotes infected in […] cells assessed as cell viability at 5 uM incubated for 48 hrs by resazurin staining based assay (reference value: 10.71 %); format: functional
Leishmania braziliensis [9] = test: Antileishmanial activity against Leishmania braziliensis MHOM/BR/75/M2904 amastigotes infected in […] cells assessed as cell viability at 2.5 uM incubated for 48 hrs by resazurin staining based assay (reference value: 10.71 %); format: functional
Leishmania braziliensis [10] = test: Antileishmanial activity against Leishmania braziliensis MHOM/BR/75/M2904 amastigotes infected in […] cells assessed as cell viability at 1 uM incubated for 48 hrs by resazurin staining based assay (reference value: 10.71 %); format: functional
Leishmania braziliensis [11] = test: Antileishmanial activity against Leishmania braziliensis MHOM/BR/75/M2904 promastigotes assessed as reduction in cell viability incubated for 48 hrs by resazurin staining based assay; format: functional, organism-based; details: MHOM/BR/75/M2904, 48 h; procedure, shortened: as §2
RAW264.7 [12] = test: Cytotoxicity against […] RAW264.7 cells assessed as reduction in cell viability incubated for 48 hrs by resazurin staining based assay; details: Mus musculus, RAW264.7, 48 h; procedure, shortened: as §1
RAW264.7 [13] = test: Cytotoxicity against […] RAW264.7 cells assessed as reduction in cell viability at 3.125 ug/ml incubated for 48 hrs by resazurin staining based assay; details: raw264.7, 48 h; procedure, shortened: as §1
Leishmania braziliensis [14] = test: Antileishmanial activity against Leishmania braziliensis MHOM/BR/75/M2904 amastigotes infected in […] cells assessed as cell viability at 80 uM incubated for 48 hrs by resazurin staining based assay (reference value: 10.71 %); format: functional
Leishmania braziliensis [15] = test: Antileishmanial activity against Leishmania braziliensis MHOM/BR/75/M2904 amastigotes infected in […] cells assessed as reduction in cell viability incubated for 48 hrs by resazurin staining based assay; format: functional, organism-based; details: MHOM/BR/75/M2904, RAW264.7, 48 h
[16] = Selectivity index, ratio of IC50 of cytotoxicity against […] RAW264.7 cells to IC50 of antileishmanial activity against Leishmania braziliensis MHOM/BR/75/M2904 amastigotes infected in […] RAW264.7 cells; format: toxicity, cell-based; details: read-out: Ratio IC50
Procedure, shortened: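 Selectivity index from IC50 on RAW 264.7 macrophages over IC50 against intracellular amastigotes, both after 48 h by resazurin.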

Leishmania braziliensis [17] = test: Cell cycle arrest in Leishmania braziliensis MHOM/BR/75/M2904 amastigotes infected in […] cells assessed as lobulated cell bodies incubated for 48 hrs by transmission electron microscopy; format: functional, organism-based
Procedure, shortened: (§3)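 Infected macrophage cultures treated with compound or DMSO control, then examined by transmission electron microscopy for parasite morphology within parasitophorous vacuoles (lobulation, multimembrane vesicles, chromatin fragments).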

Leishmania braziliensis [18] = test: Induction of autophagy in Leishmania braziliensis MHOM/BR/75/M2904 amastigotes infected in […] RAW264.7 cells incubated for 48 hrs by transmission electron microscopy; format: functional, organism-based; procedure, shortened: as §3
Leishmania braziliensis [19] = test: Induction of apoptosis in Leishmania braziliensis MHOM/BR/75/M2904 amastigotes infected in […] RAW264.7 cells incubated for 48 hrs by transmission electron microscopy; format: functional, organism-based; procedure, shortened: as §3

SMILES: COc1ccc(Cn2cc(COC(=O)/C=C/c3ccccc3)nn2)cc1
Activity (RAW264.7 [1]): Non-Toxic
Activity (Leishmania braziliensis [2]): inactive
Activity (Leishmania braziliensis [3]): 76%

SMILES: O=C(/C=C/c1ccccc1)OCCCc1cn(Cc2ccc(OC(F)(F)F)cc2)nn1
Activity (RAW264.7 [1]): Non-Toxic
Activity (Leishmania braziliensis [2]): Active
Activity (Leishmania braziliensis [3]): 65.84%

SMILES: O=C(/C=C/c1ccc(Br)cc1)Oc1ccc2c(c1)C(=O)OC2
Activity (RAW264.7 [1]): Non-Toxic
Activity (Leishmania braziliensis [2]): Active
Activity (Leishmania braziliensis [3]): 50.14%

SMILES: O=C(/C=C/c1ccccc1)OCCCc1cn(Cc2ccccc2Br)nn1
Activity (RAW264.7 [1]): Non-Toxic
Activity (Leishmania braziliensis [3]): 57.32%

solubility [4]: Insoluble
SMILES: COc1ccc(/C=C/C(=O)Oc2ccc3c(c2)C(=O)OC3)cc1

solubility [4]: Insoluble
SMILES: O=C(/C=C/c1ccccc1)OCc1cn(Cc2ccc(C(F)(F)F)cc2)nn1

SMILES: O=C(/C=C/c1ccc([N+](=O)[O-])cc1)Oc1ccc2c(c1)C(=O)OC2
Activity (RAW264.7 [1]): Non-Toxic
Activity (Leishmania braziliensis [3]): 59.54%

SMILES: O=C(/C=C/c1ccccc1)OCCCc1cn(Cc2ccc(Br)cc2)nn1
Activity (RAW264.7 [1]): Non-Toxic
Activity (Leishmania braziliensis [2]): Active
Activity (Leishmania braziliensis [3]): 45.1%

SMILES: O=C(/C=C/c1ccccc1)OCc1cn(Cc2ccccc2)nn1
Activity (RAW264.7 [1]): Non-Toxic
Activity (Leishmania braziliensis [2]): inactive
Activity (Leishmania braziliensis [3]): 19.91%

solubility [4]: Insoluble
SMILES: O=C(/C=C/c1ccccc1)OCc1cn(Cc2ccc(Br)cc2)nn1

SMILES: O=C(/C=C/c1ccccc1)OCc1cn(Cc2ccc(OC(F)(F)F)cc2)nn1
Activity (RAW264.7 [1]): Non-Toxic
Activity (Leishmania braziliensis [2]): inactive
Activity (Leishmania braziliensis [3]): 77.39%

SMILES: O=C(/C=C/c1ccccc1)OCc1cn(Cc2cc(Cl)ccc2Cl)nn1
Activity (RAW264.7 [1]): Non-Toxic
Activity (Leishmania braziliensis [2]): inactive
Activity (Leishmania braziliensis [3]): 78.98%

solubility [4]: Insoluble
SMILES: O=C(/C=C/c1ccc(Cl)cc1)Oc1ccc2c(c1)C(=O)OC2

SMILES: O=C(/C=C/c1ccccc1)OCc1cn(Cc2ccc(F)c(F)c2)nn1
Activity (RAW264.7 [1]): Non-Toxic
Activity (Leishmania braziliensis [2]): inactive
Activity (Leishmania braziliensis [3]): 68.6 - 86.32%
Activity (Leishmania braziliensis [5]): 72.41%
Activity (Leishmania braziliensis [6]): 95.13%
Activity (Leishmania braziliensis [7]): 79.77%
Activity (Leishmania braziliensis [8]): 98.18%
Activity (Leishmania braziliensis [9]): 83.08%
Activity (Leishmania braziliensis [10]): 85.4%
IC50 (Leishmania braziliensis [11]): 3.05 µM
IC50 (RAW264.7 [12]): > 80 µM

solubility [4]: Insoluble
SMILES: O=C(/C=C/c1ccccc1)OCc1cn(Cc2ccc(I)cc2)nn1

SMILES: O=C(/C=C/c1ccccc1)OCCCc1cn(Cc2cc(Cl)ccc2Cl)nn1
Activity (RAW264.7 [1]): Non-Toxic
Activity (Leishmania braziliensis [2]): Active
Activity (Leishmania braziliensis [3]): 45.74%

SMILES: O=C(/C=C/c1ccccc1)OCCCc1cn(Cc2ccc([N+](=O)[O-])cc2)nn1
Activity (RAW264.7 [1]): Non-Toxic
Activity (Leishmania braziliensis [2]): Active
Activity (Leishmania braziliensis [3]): 20.58%

SMILES: O=C(/C=C/c1ccccc1)OCCCc1cn(Cc2ccc(F)cc2)nn1
Activity (RAW264.7 [1]): Non-Toxic
Activity (Leishmania braziliensis [3]): 67.84%

solubility [4]: Insoluble
SMILES: O=C(/C=C/c1ccccc1)OCc1cn(Cc2ccc(Cl)cc2)nn1

SMILES: O=C(/C=C/c1ccccc1)OCc1cn(Cc2ccccc2Br)nn1
Activity (RAW264.7 [1]): Non-Toxic
Activity (Leishmania braziliensis [2]): inactive
Activity (Leishmania braziliensis [3]): 80.12%

SMILES: O=C(/C=C/c1ccccc1)OCCCc1cn(Cc2ccc(F)c(F)c2)nn1
Activity (RAW264.7 [1]): Non-Toxic
Activity (Leishmania braziliensis [3]): 47.85%

SMILES: O=C(/C=C/c1ccccc1)OCc1cn(Cc2ccc(F)cc2)nn1
Activity (RAW264.7 [1]): Non-Toxic
Activity (Leishmania braziliensis [2]): inactive
Activity (Leishmania braziliensis [3]): 59.1%

SMILES: COc1ccc(Cn2cc(CCCOC(=O)/C=C/c3ccccc3)nn2)cc1
Activity (RAW264.7 [1]): Non-Toxic
Activity (Leishmania braziliensis [3]): 60.48%

SMILES: O=C(/C=C/c1ccccc1)OCc1cn(Cc2c(Cl)cc(Cl)cc2Cl)nn1
Activity (RAW264.7 [1]): Non-Toxic
Activity (Leishmania braziliensis [2]): inactive
Activity (Leishmania braziliensis [3]): 70.38%

SMILES: O=C(/C=C/c1ccccc1)OCCCc1cn(Cc2ccc(C(F)(F)F)cc2)nn1
Activity (RAW264.7 [1]): Non-Toxic
Activity (Leishmania braziliensis [2]): Active
Activity (Leishmania braziliensis [3]): 69.24%

solubility [4]: Insoluble
SMILES: O=C(/C=C/c1ccccc1)OCc1cn(Cc2ccc([N+](=O)[O-])cc2)nn1

SMILES: O=C(/C=C/c1ccc(F)cc1)Oc1ccc2c(c1)C(=O)OC2
Activity (RAW264.7 [1]): Non-Toxic
Activity (Leishmania braziliensis [2]): Active
Activity (Leishmania braziliensis [3]): 43.87%

SMILES: O=C(/C=C/c1ccccc1)OCCCc1cn(Cc2ccc(Cl)cc2)nn1
Activity (RAW264.7 [1]): Non-Toxic
Activity (Leishmania braziliensis [2]): Active
Activity (Leishmania braziliensis [3]): 49.01%

SMILES: C[C@@H]1[C@H](O)[C@@H](C)/C=C/C=C/C=C/C=C/C=C/C=C/C=C/[C@H](O[C@@H]2O[C@H](C)[C@@H](O)[C@H](N)[C@@H]2O)C[C@@H]2O[C@](O)(C[C@@H](O)C[C@@H](O)[C@H](O)CC[C@@H](O)C[C@@H](O)CC(=O)O[C@H]1C)C[C@H](O)[C@H]2C(=O)O [AMPHOTERICIN B]
Activity (RAW264.7 [13]): Non-Toxic
Activity (Leishmania braziliensis [3]): 98.25%

SMILES: O=C(/C=C/c1ccccc1)OCCCc1cn(Cc2ccccc2F)nn1
Activity (RAW264.7 [1]): Non-Toxic
Activity (Leishmania braziliensis [3]): 19.67%

SMILES: O=C(/C=C/c1ccccc1)OCCCc1cn(Cc2ccc(I)cc2)nn1
Activity (RAW264.7 [1]): Non-Toxic
Activity (Leishmania braziliensis [2]): Active
Activity (Leishmania braziliensis [3]): 52.07%

SMILES: O=C(/C=C/c1ccccc1)OCCCc1cn(Cc2ccccc2)nn1
Activity (RAW264.7 [1]): Non-Toxic
Activity (Leishmania braziliensis [2]): Active
Activity (Leishmania braziliensis [3]): 39.73%

SMILES: COc1cc(/C=C/C(=O)Oc2ccc3c(c2)C(=O)OC3)cc(OC)c1OC
Activity (RAW264.7 [1]): Non-Toxic
Activity (Leishmania braziliensis [2]): Active
Activity (Leishmania braziliensis [3]): 64.46 - 80.47%
Activity (Leishmania braziliensis [14]): 35.51%
Activity (Leishmania braziliensis [5]): 46.33%
Activity (Leishmania braziliensis [6]): 47.12%
Activity (Leishmania braziliensis [7]): 19.71%
Activity (Leishmania braziliensis [8]): 79.72%
Activity (Leishmania braziliensis [9]): 74.54%
IC50 (Leishmania braziliensis [11]): 7.58 µM
IC50 (RAW264.7 [12]): > 80 µM
IC50 (Leishmania braziliensis [15]): 8.27 µM
selectivity ratio [16]: > 9.67
Activity (Leishmania braziliensis [17]): Active
Activity (Leishmania braziliensis [18]): Active
Activity (Leishmania braziliensis [19]): Active

From ChEMBL document CHEMBL4311973, “Synthesis of cinnamic acid derivatives and leishmanicidal activity against Leishmania braziliensis” (Eur J Med Chem, 2019)
